Most compounds without a hit are left out; they make up all but 2.7% or so of the library.
OX1R antag-1 = OX1R (HCRTR1) antagonists, primary screen, fluorescence, CHO/OX1R cells, Fluo-8 calcium, orexin A; Orexin/Hypocretin receptor type 1 (Homo sapiens), O43613; Fluo-8 calcium fluorescence; inhibition, % at 5 µM; 0.43% of 330,000 active; AID 434989, 2010;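 active means inhibition above its plate's threshold, mean inhibition of all tested compounds on the plate plus 3 SD, cut at about 37% in these data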
OX1R antag-2 = antagonists of human orexin 1 receptor (OX1R); OX1R-expressing cells, FRET antagonist read-out; 1.8% of 330,000 active; inhibition, % at 6.6 µM; Orexin/Hypocretin receptor type 1 (Homo sapiens), O43613; in the data active means inhibition mostly above about 38%, no sharp cut-off; inactive means mostly below about 40%
OXTR agonist = human OXTR agonists, primary screen, fluorescence, CHO-OTR cells, Fluo-8 calcium; Oxytocin receptor (Homo sapiens), P30559; Fluo-8 calcium fluorescence; normalized: DMSO 0%, oxytocin 100%; activation, % at 3 µM; 0.32% of 320,000 active; AID 2435, 2010;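 active means activation above the mean of all tested compounds plus 3 SD, cutoff set per screening run, cut at about 20% in these data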;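 further: peak over basal fluorescence ratio from a 100 s FLIPR kinetic read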
Target sequence (P30559 whole entry, looked up): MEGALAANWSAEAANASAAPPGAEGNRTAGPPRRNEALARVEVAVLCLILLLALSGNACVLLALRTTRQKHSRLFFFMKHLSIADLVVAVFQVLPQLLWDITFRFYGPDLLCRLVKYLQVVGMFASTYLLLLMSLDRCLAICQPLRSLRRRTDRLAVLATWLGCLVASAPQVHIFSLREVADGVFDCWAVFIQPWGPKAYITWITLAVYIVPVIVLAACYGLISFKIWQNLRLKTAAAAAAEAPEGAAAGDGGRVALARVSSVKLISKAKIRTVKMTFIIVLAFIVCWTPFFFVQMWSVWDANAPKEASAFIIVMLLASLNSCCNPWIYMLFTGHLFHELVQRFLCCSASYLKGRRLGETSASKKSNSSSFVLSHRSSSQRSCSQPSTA
OXTR potentiate = human OXTR potentiators, primary screen, fluorescence, CHO-OTR cells, Fluo-8 calcium. Oxytocin receptor (Homo sapiens), P30559. Fluo-8 calcium fluorescence, potentiator mode; 0% = oxytocin EC15, 100% = EC100. activation, % at 3 µM. 0.061% of 320,000 active. AID 2445, 2010;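 active means activation above that plate's cutoff, the mean activation of tested compounds plus 3 SD, cut at about 6.6% in these data, passing the limit was not always enough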
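System: human OTR in CHO cells; Also added: sub-maximal oxytocin, roughly EC15; Timing: compound 6 min at room temperature before oxytocin, 100 s read; Technique: Fluo-8 intracellular calcium fluorescence, ex 470-495, em 515-575 nm; Controls: oxytocin EC15 low and EC100 high; Replication: singlicate.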
CHO parental Ca = ATP-evoked calcium signal inhibitors, parental CHO, primary screen, counter-screen for OX1R antagonist project, cell-based, fluorescence, Fluo-8 calcium dye; parental CHO-K1, ATP-induced calcium, Fluo-8 fluorescence; inhibition, % at 5.6 µM; 0.63% of 330,000 active; AID 463079, 2010;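 active means inhibition above that plate's mean sample inhibition plus 3 SD, cut at about 26% in these data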
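Material: parental CHO cells / Compound: single nominal dose of 5.6 µM per compound / Signal: Fluo-8 fluorescence / Replicates: singlicate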
V1R ag counter = agonists of human V1a receptor, primary screen, counter-screen for OXTR agonist project, fluorescence, CHO-V1R cells; Vasopressin V1a receptor (Homo sapiens), P37288; Fluo-8 calcium fluorescence, agonist mode; 0% DMSO, 100% 3 nM vasopressin; activation, % at 3 µM; 0.25% of 320,000 active; AID 2797, 2010;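 active means activation above the mean activation of all tested compounds plus 3 SD, per screening run, cut at about 20% in these data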;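 further: signal is peak over basal fluorescence ratio across a 100 second FLIPR read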
OX1R Ca confirm = OX1R (HCRTR1) antagonists, confirmation, fluorescence, CHO/OX1R cells, Fluo-8 calcium, orexin A. 38% of 1,100 active. orexin A calcium Fluo-8 fluorescence. inhibition, % at 5 µM. shares compounds with OX1R antag-1; in the data active means inhibition above about 29%
CHO Ca triplic = ATP-evoked calcium inhibition in parental CHO, counter-screen for OX1R antagonist project, cell-based, fluorescence, CHO-K1, triplicate. shares compounds with OX1R antag-1. ATP-induced calcium, Fluo-8 fluorescence. inhibition, % at 5.6 µM. 9.3% of 1,100 active. AID 492965, 2010;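 active means inhibition above a per-plate limit, the mean inhibition of that plate's test compounds plus 3 SD, cut at about 25% in these data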
OX1R HTRF confirm = OX1R (HCRTR1) antagonists, confirmation, cell-based, HTRF. OX1R-expressing cells, HTRF antagonist assay. 49% of 1,800 active. shares compounds with OX1R antag-2. AID 492964, 2010. inhibition, % at 6.6 µM; in the data active means inhibition above about 55%;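 further: CHO cells expressing OX1R stimulated with orexin A at about EC80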
CHO-K1 HTRF = signal inhibition in parental CHO-K1 cells, counter-screen for OX1R antagonist project, cell-based, HTRF. shares compounds with OX1R antag-2. HTRF counterscreen. inhibition, % at 6.6 µM. 48% of 1,800 active; in the data active means inhibition above about 17%
Numbers stand for hits; - = inactive; . = no result given.

SMILES	OX1R antag-1	OX1R antag-2	OXTR agonist	OXTR potentiate	CHO parental Ca	V1R ag counter	OX1R Ca confirm	CHO Ca triplic	OX1R HTRF confirm	CHO-K1 HTRF
COc1ccc(OC(=O)N2CCOCC2)cc1	-	-	-	-	-	-	-	-	.	.
Cc1cc([N+](=O)[O-])ccc1NCc1ccco1	-	-	-	-	-	-	.	.	.	.
Cc1ccc(C(=O)N2CCC(Cc3ccccc3)CC2)cc1[N+](=O)[O-]	-	-	-	-	-	-	-	-	.	.
CC(NC(C)c1ccccc1Cl)C(=O)Nc1cccc(S(=O)(=O)N2CCCCC2)c1 (stereo unspecified)	89	88	-	-	-	-	80	-	89	-
NNC(=O)c1ccc2nc(-c3ccc(Br)cc3)cn2c1	-	-	-	-	-	-	.	.	.	.
NNC(=O)c1cc2sccc2s1	91	87	-	-	-	-	-	-	-	-
COc1ccc(C(=O)Nc2ccccc2C(=O)Nc2cc(C)ccn2)cc1	-	-	-	-	-	-	.	.	.	.
Cc1nc2ccc(-c3nc4ccccc4o3)cc2[nH]1	50	105	-	-	-	-	33	-	94	-
COc1ccc(OC)c(CCNC(=O)Cn2ccc3cc(S(=O)(=O)N4CCCC4)ccc32)c1	-	54	-	-	-	-	-	-	63	-
CCOc1ccc2nc(NC(=O)C3CCCN(S(=O)(=O)c4cccs4)C3)sc2c1 (stereo unspecified)	52	84	-	-	-	-	36	-	62	-
O=C(Nc1sc2c(c1C(=O)NCC1CCCO1)CCCC2)c1cccs1 (stereo unspecified)	48	40	-	-	-	-	-	-	-	-
CC(=O)Nc1ccc(C(=O)NCC2(N3CCCCC3)CCCCC2)cc1	-	-	-	-	-	-	.	.	.	.
O=C(Nc1ccc(S(=O)(=O)NCc2ccco2)cc1)c1ccc2ccccc2n1	-	45	-	-	-	-	37	-	66	-
Cc1ccc(/C=C2/Sc3ccccc3N(CC(=O)NCC3CCCO3)C2=O)cc1 (stereo unspecified)	55	77	-	-	-	-	59	-	88	-
Cc1cc2nc3c(=O)[nH]c(=S)[nH]c3nc2cc1NC(=O)C(F)(F)F	-	49	55	-	-	80	-	-	-	88
Cc1ccc([C@@H]2CC=C(C(=O)O)[C@H](c3cccc(F)c3)N2S(=O)(=O)c2ccccc2C)cc1	50	71	-	-	-	-	-	-	86	-
CCCn1c(SCC(=O)Nc2ccc(Cl)cc2F)nc(O)cc1=O	-	-	-	-	-	-	.	.	.	.
Nc1c(C(=O)c2ccc(Br)s2)oc2ccccc12	-	77	-	-	-	-	-	-	57	-
CCN(CC(=O)Nc1c(F)cccc1F)C(=O)CNC(=O)c1ccco1	-	-	-	-	-	-	.	.	.	.
CCn1c2ccccc2c2cc(/C=N/NC(=O)c3ccccc3C)ccc21	-	-	-	-	-	-	.	.	.	.
CCOC(=O)c1c(C)[nH]c(C(=O)CSc2ccccc2)c1C	-	-	-	-	-	-	.	.	.	.
CC(C)(CNC(=O)c1ccc([N+](=O)[O-])c(Cl)c1)CNC(=O)c1ccc([N+](=O)[O-])c(Cl)c1	41	85	-	-	-	-	-	-	-	18
CSc1cccc(NC(=O)C2CCCN(S(=O)(=O)c3ccc(F)cc3)C2)c1 (stereo unspecified)	53	84	-	-	-	-	55	-	79	-
O=C(NC(=S)Nc1cccc2cccnc12)c1ccccc1	-	-	-	-	-	-	.	.	.	.
CC(C)(C)C(=O)Nc1sc2c(c1-c1nc3ccccc3[nH]1)CCCC2	80	56	-	-	-	-	-	-	56	-
SMILES	OX1R antag-1	OX1R antag-2	OXTR agonist	OXTR potentiate	CHO parental Ca	V1R ag counter	OX1R Ca confirm	CHO Ca triplic	OX1R HTRF confirm	CHO-K1 HTRF
COc1cc2c(cc1OC)CN(C(=O)c1ccc(Cl)c(S(=O)(=O)N3CCCC3)c1)CC2	-	-	-	-	-	-	.	.	.	.
CSCC(=O)N1CCCC(CNC(=O)c2ccccc2Cl)C1 (stereo unspecified)	-	-	-	-	-	-	-	-	.	.
CCN(c1ccccc1)S(=O)(=O)c1ccc(Cl)c(NC(=O)CNC(C)c2ccccc2)c1 (stereo unspecified)	50	28	-	-	-	-	-	37	-	-
CC(C)(O)c1cc2ccc(C#Cc3ccsc3)cc2c(=O)o1	60	71	-	-	-	-	36	-	83	-
Cc1cc(C(=O)CN2C(=O)NC3(CCCc4sccc43)C2=O)c(C)n1-c1ccccc1 (stereo unspecified)	38	85	-	-	-	-	35	-	80	-
CCOc1ccccc1NC(=O)CN1C(=O)NC(Cc2c[nH]c3ccccc23)C1=O (stereo unspecified)	42	36	-	-	-	-	-	-	-	-
O=C(NC(Cc1c[nH]c2ccccc12)C(=O)N/N=C/c1ccc(Cl)cc1)c1cccs1 (stereo unspecified)	48	98	-	-	-	-	64	-	81	-
O=C(Nc1nccs1)c1ccc(-c2ccc(F)c(Cl)c2)o1	47	97	-	-	-	-	-	-	72	-
Cc1cc(C)n2nc(C(=O)N/N=C/c3ccccc3C)nc2n1	-	-	-	-	-	-	.	.	.	.
COc1cn(-c2ccccc2)nc1C(=O)Nc1ccc(C)cc1Cl	-	-	-	-	-	-	-	-	.	.

Assay outcomes: PubChem BioAssay, The Scripps Research Institute Molecular Screening Center
